ChEMBL document CHEMBL3877289, “New family of antimicrobial agents derived from 1,4-naphthoquinone” (Eur J Med Chem, 2016)
Values after ≈ are worked out from the molar mass of the structure shown.

What was measured:
Salmonella bongori = assay: Antibacterial activity against Salmonella bongori PCM 2552 after 20 hrs by microbroth dilution method; type: functional; settings: PCM 2552, 20 h
In short: (§1)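 MIC by broth microdilution in Mueller–Hinton broth. Strains were pre-grown 24h at 37 °C with shaking at 180 rpm. Inoculum was 5x10^5 CFU/ml, exposed 20 h at 37 °C to compound (0.001 – 5 mg/ml, DMSO solvent). MIC was the lowest concentration inhibiting observable growth. Tetracycline served as reference. Triplicate.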

Klebsiella pneumoniae = assay: Antibacterial activity against Klebsiella pneumoniae PCM1 after 20 hrs by microbroth dilution method; type: functional; settings: PCM1, 20 h; in short: as §1
Enterobacter cloacae = assay: Antibacterial activity against Enterobacter cloacae PCM 2569 after 20 hrs by microbroth dilution method; type: functional; settings: PCM 2569, 20 h; in short: as §1
Staphylococcus aureus [1] = assay: Antibacterial activity against Staphylococcus aureus ATCC 6538 after 20 hrs by microbroth dilution method; type: functional; settings: ATCC 6538, 20 h; in short: as §1
Pseudomonas aeruginosa = assay: Antibacterial activity against Pseudomonas aeruginosa PCM 2562 after 20 hrs by microbroth dilution method; type: functional; settings: PCM 2562, 20 h; in short: as §1
Escherichia coli = assay: Antibacterial activity against Escherichia coli ATCC 8739 after 20 hrs by microbroth dilution method; type: functional; settings: ATCC 8739, 20 h; in short: as §1
Enterococcus faecalis = assay: Antibacterial activity against Enterococcus faecalis PCM 2673 after 20 hrs by microbroth dilution method; type: functional; settings: PCM 2673, 20 h; in short: as §1
[2] = Hemolytic activity in human erythrocytes at 1 to 250 ug/mL incubated for 1 hr; type: ADME, cell-based, Erythrocyte; settings: read-out: Activity
In short: (§2)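 Human blood was collected into citrate dextrose anticoagulant. Erythrocytes were spun at 500×g for 10 min at 4 °C, then washed in PBS (10 mM phosphate, pH 7.5; 150 mM NaCl) until the supernatant was clear, and resuspended at 2%. 450 µl of suspension was mixed with compound in 50 µl DMSO (1 - 250 µg/ml), incubated 1h at 37 °C, spun at 5000×g for 10 min, and supernatant A415 was read. Controls: tetracycline and chloramphenicol negative, Triton X-100 (1%) positive.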

[3] = Hemolytic activity in human erythrocytes at 60 ug/mL incubated for 1 hr; type: ADME, cell-based, Erythrocyte; settings: read-out: Activity; in short: as §2
Proteus vulgaris = assay: Antibacterial activity against Proteus vulgaris PCM 2668 after 20 hrs by microbroth dilution method; type: functional; settings: PCM 2668, 20 h; in short: as §1
Staphylococcus aureus [4] = assay: Antibacterial activity against Staphylococcus aureus CDC587 assessed as reduction in CFU/ml by <3 logs after 24 hrs; type: functional; settings: CDC587, 24 h
Staphylococcus aureus [5] = assay: Antibacterial activity against Staphylococcus aureus MW2 assessed as reduction in CFU/ml by <3 logs after 24 hrs; type: functional; settings: MW2, 24 h
[6] = Hemolytic activity in human blood cells at 5 ug/mL after 48 hrs by photometric method; type: ADME, cell-based, Erythrocyte; settings: read-out: Activity
Staphylococcus aureus [7] = assay: Antibacterial activity against Staphylococcus aureus MN8 assessed as reduction in CFU/ml by <3 logs after 24 hrs; type: functional; settings: MN8, 24 h
Staphylococcus aureus [8] = assay: Antibacterial activity against Staphylococcus aureus LAC assessed as reduction in CFU/ml by <3 logs after 24 hrs; type: functional
Staphylococcus aureus [9] = assay: Antibacterial activity against Staphylococcus aureus MNPE assessed as reduction in CFU/ml by <3 logs after 24 hrs; type: functional

| SMILES | MIC (Salmonella bongori) [µg/mL] | MIC (Klebsiella pneumoniae) [µg/mL] | MIC (Enterobacter cloacae) [µg/mL] | MIC (Staphylococcus aureus [1]) [µg/mL] | MIC (Pseudomonas aeruginosa) [µg/mL] | MIC (Escherichia coli) [µg/mL] | MIC (Enterococcus faecalis) [µg/mL] | hemolysis at 1 h [2] [%] | hemolysis at 1 h, 60 ug/mL [3] [%] | MIC (Proteus vulgaris) [µg/mL] | MIC (Staphylococcus aureus [4]) [µg/mL] | MIC (Staphylococcus aureus [5]) [µg/mL] | hemolysis at 48 h, 5 ug/mL [6] [%] | MIC (Staphylococcus aureus [7]) [µg/mL] | MIC (Staphylococcus aureus [8]) [µg/mL] | MIC (Staphylococcus aureus [9]) [µg/mL] |
| --- | --- | --- | --- | --- | --- | --- | --- | --- | --- | --- | --- | --- | --- | --- | --- | --- |
| COc1cc(OC)c(C2=CC(=O)c3ccccc3C2=O)c(OC)c1 | 250 (≈ 771 µM) | 250 (≈ 771 µM) | 250 (≈ 771 µM) | 250 (≈ 771 µM) | 250 (≈ 771 µM) | 250 (≈ 771 µM) | – | – | – | – | – | – | – | – | – | – |
| O=C1C=CC(=O)c2ccccc21 [NAPHTHOQUINONE] | 125 (≈ 790 µM) | 250 (≈ 1580 µM) | 250 (≈ 1580 µM) | 31.2 (≈ 197 µM) | 125 (≈ 790 µM) | 125 (≈ 790 µM) | 125 (≈ 790 µM) | – | – | – | – | – | – | – | – | – |
| Cc1cc(N(C)C)ccc1C1=CC(=O)c2ccccc2C1=O | 250 (≈ 858 µM) | 250 (≈ 858 µM) | 250 (≈ 858 µM) | 7.8 (≈ 26.8 µM) | 250 (≈ 858 µM) | 250 (≈ 858 µM) | – | ≤ 2 | 2 | – | – | – | – | – | – | – |
| CC(C)[C@H](NC1=CC(=O)c2ccccc2C1=O)C(=O)O | 500 (≈ 1830 µM) | 500 (≈ 1830 µM) | 500 (≈ 1830 µM) | 500 (≈ 1830 µM) | 500 (≈ 1830 µM) | 500 (≈ 1830 µM) | 500 (≈ 1830 µM) | – | – | 500 (≈ 1830 µM) | – | – | – | – | – | – |
| O=C1C=C(Nc2ccccc2)C(=O)c2ccccc21 | 250 (≈ 1000 µM) | 250 (≈ 1000 µM) | 250 (≈ 1000 µM) | 62.5 (≈ 251 µM) | 250 (≈ 1000 µM) | 250 (≈ 1000 µM) | – | – | – | – | – | – | – | – | – | – |
| O=C1C=C(N2CCC[C@H]2C(=O)O)C(=O)c2ccccc21 | 250 (≈ 922 µM) | 250 (≈ 922 µM) | 250 (≈ 922 µM) | 31.2 (≈ 115 µM) | 250 (≈ 922 µM) | 250 (≈ 922 µM) | 250 (≈ 922 µM) | – | – | 500 (≈ 1840 µM) | – | – | – | – | – | – |
| Cc1ccc(C2=CC(=O)c3ccccc3C2=O)cc1C | 500 (≈ 1910 µM) | 500 (≈ 1910 µM) | 500 (≈ 1910 µM) | 500 (≈ 1910 µM) | 500 (≈ 1910 µM) | 500 (≈ 1910 µM) | – | – | – | 500 (≈ 1910 µM) | – | – | – | – | – | – |
| COc1cc(N(C)C)ccc1C1=CC(=O)c2ccccc2C1=O | 250 (≈ 813 µM) | 250 (≈ 813 µM) | 250 (≈ 813 µM) | 7.8 (≈ 25.4 µM) | 250 (≈ 813 µM) | 250 (≈ 813 µM) | – | – | – | – | – | – | – | – | – | – |
| COc1cc(NC(C)=O)ccc1C1=CC(=O)c2ccccc2C1=O | 250 (≈ 778 µM) | 250 (≈ 778 µM) | 250 (≈ 778 µM) | 15.6 (≈ 48.5 µM) | 250 (≈ 778 µM) | 250 (≈ 778 µM) | – | ≤ 2 | – | – | – | – | – | – | – | – |
| Cc1cc(C)c(C2=CC(=O)c3ccccc3C2=O)c(C)c1 | 500 (≈ 1810 µM) | 500 (≈ 1810 µM) | 500 (≈ 1810 µM) | 15.6 (≈ 56.5 µM) | 500 (≈ 1810 µM) | 500 (≈ 1810 µM) | – | – | – | 500 (≈ 1810 µM) | – | – | – | – | – | – |
| COc1cc2ccc(C3=CC(=O)c4ccccc4C3=O)cc2cc1OC | 500 (≈ 1450 µM) | 500 (≈ 1450 µM) | 500 (≈ 1450 µM) | 500 (≈ 1450 µM) | 500 (≈ 1450 µM) | 500 (≈ 1450 µM) | – | – | – | – | – | – | – | – | – | – |
| O=C1C=C(c2ccccc2)C(=O)c2ccccc21 | 250 (≈ 1070 µM) | – | – | – | 250 (≈ 1070 µM) | – | – | – | – | – | – | – | – | – | – | – |
| O=C1C=C(c2ccc(N(Cc3ccccc3)Cc3ccccc3)cc2)C(=O)c2ccccc21 | 250 (≈ 582 µM) | 250 (≈ 582 µM) | 250 (≈ 582 µM) | 250 (≈ 582 µM) | 250 (≈ 582 µM) | 250 (≈ 582 µM) | 250 (≈ 582 µM) | – | – | – | – | – | – | – | – | – |
| CC1=CC(=O)c2ccccc2C1=O [MENADIONE] | – | – | – | – | – | – | – | – | – | – | 3 (≈ 17.4 µM) | 3 (≈ 17.4 µM) | 3.5 | 3 (≈ 17.4 µM) | 3 (≈ 17.4 µM) | 3 (≈ 17.4 µM) |
| CN(C)c1ccc(C2=CC(=O)c3ccccc3C2=O)cc1 | 125 (≈ 451 µM) | 62.5 (≈ 225 µM) | 250 (≈ 901 µM) | 125 (≈ 451 µM) | 250 (≈ 901 µM) | 125 (≈ 451 µM) | – | – | – | 250 (≈ 901 µM) | – | – | – | – | – | – |
| COC(=O)[C@H](C)NC1=CC(=O)c2ccccc2C1=O | 500 (≈ 1930 µM) | 500 (≈ 1930 µM) | 500 (≈ 1930 µM) | 62.5 (≈ 241 µM) | 500 (≈ 1930 µM) | 250 (≈ 964 µM) | 250 (≈ 964 µM) | – | – | 500 (≈ 1930 µM) | – | – | – | – | – | – |
| COc1ccc(C2=CC(=O)c3ccccc3C2=O)c(OC)c1 | 250 (≈ 849 µM) | 250 (≈ 849 µM) | 250 (≈ 849 µM) | 15.6 (≈ 53 µM) | 250 (≈ 849 µM) | 250 (≈ 849 µM) | – | ≤ 2 | – | – | – | – | – | – | – | – |
| O=C1C=C(N[C@@H](Cc2c[nH]c3ccccc23)C(=O)O)C(=O)c2ccccc21 | 500 (≈ 1390 µM) | 500 (≈ 1390 µM) | 500 (≈ 1390 µM) | 62.5 (≈ 173 µM) | 500 (≈ 1390 µM) | 500 (≈ 1390 µM) | 500 (≈ 1390 µM) | – | – | 500 (≈ 1390 µM) | – | – | – | – | – | – |
| O=C1C(c2ccccc2)=C(c2ccccc2)C(=O)c2ccccc21 | 500 (≈ 1610 µM) | 500 (≈ 1610 µM) | 500 (≈ 1610 µM) | 62.5 (≈ 201 µM) | 500 (≈ 1610 µM) | 250 (≈ 806 µM) | – | – | – | 500 (≈ 1610 µM) | – | – | – | – | – | – |
| CN(C)[C@@H]1C(O)=C(C(N)=O)C(=O)[C@@]2(O)C(O)=C3C(=O)c4c(O)cccc4[C@@](C)(O)[C@H]3C[C@@H]12 [TETRACYCLINE] | 3.9 (≈ 8.78 µM) | 15.6 (≈ 35.1 µM) | 7.8 (≈ 17.6 µM) | 7.8 (≈ 17.6 µM) | 15.6 (≈ 35.1 µM) | 0.5 (≈ 1.13 µM) | 31.2 (≈ 70.2 µM) | – | – | 7.8 (≈ 17.6 µM) | – | – | – | – | – | – |
| O=C1C=C(N[C@@H](C(=O)O)c2ccccc2)C(=O)c2ccccc21 | 500 (≈ 1630 µM) | 500 (≈ 1630 µM) | 500 (≈ 1630 µM) | 250 (≈ 814 µM) | 500 (≈ 1630 µM) | 500 (≈ 1630 µM) | 500 (≈ 1630 µM) | – | – | – | – | – | – | – | – | – |
